Legend:
K‐Ras(G12D) = K‐Ras(G12D) (Homo sapiens, UniProt P01116, G12D); test: Nucleotide exchange assay; format: biochemical
Method in brief: (§1)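 SOS1 (final 30.2 nM for G12D, 4.6 nM for wild type) and GTP (1 μM final) follow. Incubated overnight at room temperature, then GDP detection reagent for 1 h. Luminescence read; IC50 from sigmoidal curves.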

K‐Ras wild type protein = K‐Ras wild type protein (Homo sapiens, UniProt P01116); test: Nucleotide exchange assay; format: biochemical
Method in brief: as §1

[1] = Control assay for nucleotide exchange assay; settings: 3 mM compound; percent of control
SNU‐1 (G12D) = test: CellTiter-Glo cell viability assay, SNU-1; format: cell-based; settings: Homo sapiens, SNU1, 72 h, read-out: Cellular activity IC50, SNU‐1 (G12D)
Method in brief: (§2)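 Cells seeded, then held 24 h at 37 °C/5 % CO2 before test compound in DMSO was added at various concentrations. Plates were incubated a further 72 h at 37 °C, 5 % CO2, humidified. Controls were DMSO vehicle and 10 μM staurosporine. CellTiter-Glo reagent was added at equal volume to the medium, then 2 min shaking and 10 min at room temperature before luminescence (ATP) reading. IC50 from dose-response fit; plates accepted only if Z' ≥0.5, from 16 control values each.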

NCI‐H441 (G12 V) = test: CellTiter-Glo cell viability assay, NCI-H441; format: cell-based; settings: Homo sapiens, NCI-H441, 72 h, read-out: Cellular activity IC50, NCI‐H441 (G12 V)
Method in brief: as §2

A549 (G12S) = test: CellTiter-Glo cell viability assay, A549; format: cell-based; settings: Homo sapiens, A549, 72 h, read-out: Cellular activity IC50, A549 (G12S)
Method in brief: as §2

HCT15 (G13D) = test: CellTiter-Glo cell viability assay, HCT15; format: cell-based; settings: Homo sapiens, HCT-15, 72 h, read-out: Cellular activity IC50, HCT15 (G13D)
Method in brief: as §2

H358 (G12 C) = test: CellTiter-Glo cell viability assay, H358; format: cell-based; settings: Homo sapiens, NCI-H358, 72 h, read-out: Cellular activity IC50, H358 (G12 C)
Method in brief: as §2

Sequence of K‐Ras(G12D) (P01116 1-188 isoform P01116-2 G12D): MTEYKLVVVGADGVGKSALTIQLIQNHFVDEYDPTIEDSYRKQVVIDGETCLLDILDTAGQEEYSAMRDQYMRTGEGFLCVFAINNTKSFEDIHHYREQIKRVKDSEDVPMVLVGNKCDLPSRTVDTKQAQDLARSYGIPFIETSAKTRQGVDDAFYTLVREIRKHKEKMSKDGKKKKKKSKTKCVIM
Sequence of K‐Ras wild type protein (P01116 1-188 isoform P01116-2): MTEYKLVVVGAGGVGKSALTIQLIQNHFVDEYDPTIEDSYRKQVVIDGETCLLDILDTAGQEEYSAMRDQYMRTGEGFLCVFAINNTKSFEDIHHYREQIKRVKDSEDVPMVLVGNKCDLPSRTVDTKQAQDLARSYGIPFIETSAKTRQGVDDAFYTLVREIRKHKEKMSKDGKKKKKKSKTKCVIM

Compound | IC50 (K‐Ras(G12D)) [µM] | IC50 (K‐Ras wild type protein) [µM] | IC50 (SNU‐1 (G12D)) [µM] | IC50 (A549 (G12S)) [µM] | IC50 (HCT15 (G13D)) [µM] | IC50 (H358 (G12 C)) [µM] | WT %CRTL (3 mM) [1] [%] | IC50 (NCI‐H441 (G12 V)) [µM]
Oc1ccc(C(=NNc2ccccn2)c2ccc(O)cc2)cc1 [7 f, 4,4′‐((2‐(Pyridin‐2‐yl)hydrazinylidene)‐methylene)diphenol] | 1910 ± 98 | 2610 ± 225 | 71.1 ± 11.3 | 67 ± 1.8 |  |  | 98 | 65.8 ± 37.3
O=S(=O)(NN=C(c1ccc(O)cc1)c1ccc(O)cc1)c1ccccc1 [8 a, N′‐(bis(4‐hydroxyphenyl)methylene)benzene‐sulfonohydrazide] | 1310 ± 389 | 1030 ± 371 | 92.1 ± 12 | 105 ± 2 | 113 ± 13 | 109 ± 3 | 91 | 157 ± 54
COc1ccc(S(=O)(=O)NN=C(c2ccc(O)cc2)c2ccc(O)cc2)cc1 [8 b, N′‐(bis(4‐hydroxyphenyl)methylene)‐4‐methoxybenzenesulfonohydrazide] | 1290 ± 307 | 1620 ± 565 | 154 ± 30 | 184 ± 12 | 219 ± 43 | 161 ± 9 | 89 | 260 ± 45
O=S(=O)(NN=C(c1ccc(O)cc1)c1ccc(O)cc1)c1ccc(Br)cc1 [8 d, N′‐(bis(4‐hydroxyphenyl)methylene)‐4‐bromobenzenesulfonohydrazide] | 850 ± 120 | 2220 ± 519 | 88.7 ± 23.9 | 91.8 ± 7.4 | 96.6 ± 14.5 | 82.8 ± 8.4 | 93 | 105 ± 8
O=[N+]([O-])c1ccc(S(=O)(=O)NN=C(c2ccc(O)cc2)c2ccc(O)cc2)cc1 [8 e, N′‐(bis(4‐hydroxyphenyl)methylene)‐4‐nitrobenzenesulfonohydrazide] | 255 | 298 ± 196 | 46.8 ± 1.7 | 49.8 ± 2.1 | 51.1 ± 1.2 | 49.2 ± 0.9 |  | 58.4 ± 6.9
O=S(=O)(NN=C(c1ccc(O)cc1)c1ccc(O)cc1)c1ccc(OC(F)(F)F)cc1 [8 f, N′‐(bis(4‐hydroxyphenyl)methylene)‐4‐(trifluoromethoxy)benzenesulfonohydrazide] | 858 ± 55 | 1650 ± 731 | 110 ± 24 | 111 ± 10 | 112 ± 10 | 104 ± 3 | 92 | 179 ± 43

The next lines start with results.

IC50 (K‐Ras(G12D)) [µM] | IC50 (K‐Ras wild type protein) [µM] | IC50 (SNU‐1 (G12D)) [µM] | IC50 (A549 (G12S)) [µM] | IC50 (HCT15 (G13D)) [µM] | IC50 (H358 (G12 C)) [µM] | Compound | WT %CRTL (3 mM) [1] [%] | IC50 (NCI‐H441 (G12 V)) [µM]
> 3000 | 1500 ± 572 | > 30 | > 30 | > 30 | > 30 | N#Cc1ccc(S(=O)(=O)NN=C(c2ccc(O)cc2)c2ccc(O)cc2)cc1 [8 g, N′‐(bis(4‐hydroxyphenyl)methylene)‐4‐cyanobenzenesulfonohydrazide] | 86 | > 30
> 3000 | > 3000 | 173 ± 1 | 112 ± 3 |  |  | O=C(NN=C(c1ccc(O)cc1)c1ccc(O)cc1)c1ccccc1 [compound 10, N′‐(Bis(4‐hydroxyphenyl)methylene)‐benzohydrazide] | 93 | 158 ± 3
409 ± 32 | 334 ± 5 | 52.7 ± 0.3 |  |  |  | O=C(c1nc2cc(O)ccc2[nH]1)c1cc2cccc(O)c2o1 [compound 13, (5‐Hydroxy‐1H‐benzo[d]imidazol‐2‐yl)(7‐hydroxybenzofuran‐ 2‐yl)methanone] |  | 54.5 ± 0.2
